Test [1] deals with T1, cGnRH-R-I (Gallus gallus, UniProt Q9DDC9).
T1 sequence (Q9DDC9 1-375): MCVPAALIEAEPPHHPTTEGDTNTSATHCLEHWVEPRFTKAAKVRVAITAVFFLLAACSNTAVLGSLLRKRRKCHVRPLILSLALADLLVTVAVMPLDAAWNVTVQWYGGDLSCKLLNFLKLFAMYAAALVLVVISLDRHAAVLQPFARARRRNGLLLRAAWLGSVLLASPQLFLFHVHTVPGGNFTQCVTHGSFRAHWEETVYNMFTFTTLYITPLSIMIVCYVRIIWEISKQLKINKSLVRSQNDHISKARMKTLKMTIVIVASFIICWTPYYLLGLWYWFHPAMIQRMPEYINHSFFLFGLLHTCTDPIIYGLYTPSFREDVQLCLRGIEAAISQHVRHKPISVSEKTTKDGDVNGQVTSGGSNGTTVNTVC
Put plainly: Inositol phosphate assay, cGnRH-R-I transfected COS-7 cells. In kind it is cell-based, chicken. Summed up:
(§1)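 COS-7 cells were electroporated with a chicken type I or type III GnRH receptor expression construct and grown in DMEM with 10% FCS, 4 mM L-glutamine and penicillin/streptomycin at 37 °C, 5% CO2. After 24 h, cells were labelled 24 h with [3H]-myo-inositol in inositol-free DMEM. They were then washed in 25 mM HEPES-DMEM with 10 mM LiCl and stimulated 1 h at 37 °C with analogue. Antagonist mode included 1 nM GnRH-II. Reactions were stopped with 10 mM formic acid. Total inositol phosphates were eluted from Dowex with 1 M ammonium formate/0.1 M formic acid. Assays were run in triplicate and fitted by non-linear regression.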

The target in test [2] is T2, cGnRH-R-III (Gallus gallus, UniProt Q5EFE0).
T2 sequence (Q5EFE0 1-419): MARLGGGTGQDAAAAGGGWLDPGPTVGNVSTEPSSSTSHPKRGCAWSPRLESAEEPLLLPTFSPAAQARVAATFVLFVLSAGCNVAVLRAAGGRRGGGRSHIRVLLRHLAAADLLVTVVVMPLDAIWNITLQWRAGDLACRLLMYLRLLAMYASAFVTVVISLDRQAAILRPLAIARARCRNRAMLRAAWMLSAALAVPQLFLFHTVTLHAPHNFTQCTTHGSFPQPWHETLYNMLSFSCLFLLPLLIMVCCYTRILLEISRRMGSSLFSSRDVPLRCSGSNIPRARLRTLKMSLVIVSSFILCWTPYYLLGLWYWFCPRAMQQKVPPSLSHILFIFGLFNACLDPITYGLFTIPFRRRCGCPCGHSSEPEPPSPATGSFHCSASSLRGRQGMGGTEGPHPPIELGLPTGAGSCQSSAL
Put plainly: Inositol phosphate assay, cGnRH-R-III transfected COS-7 cells. Format: cell-based, chicken. The procedure, abridged: as §1

Test [3] addresses T1, cGnRH-R-I. Put plainly: Whole cell radioligand binding assay, cGnRH-R-I transfected COS-7 cells. Further details: species or system chicken.
Test [4] concerns the target T2, cGnRH-R-III. The experiment in a line: Whole cell radioligand binding assay, cGnRH-R-III transfected COS-7 cells. Further details: species or system chicken.

What is called pEC50 is the negative decadic logarithm of the EC50, by convention in mol/L.

pEC50: −log10 of the molar value. Entries after “also recorded” stand apart in the source; their conditions may differ. Square brackets hold non-standard residues; d marks the D form. Peptide text beside a SMILES is read from it. pGlu = O=C1CC[C@@H](C(=O)O)N1

Take `CC(C)C[C@H](NC(=O)[C@H](Cc1c[nH]c2ccccc12)NC(=O)CNC(=O)[C@H](Cc1ccc(O)cc1)NC(=O)[C@H](CO)NC(=O)[C@H](Cc1c[nH]c2ccccc12)NC(=O)[C@H](Cc1c[nH]cn1)NC(=O)[C@@H]1CCC(=O)N1)C(=O)N1CCC[C@H]1C(=O)NCC(N)=O` [sGnRH-III] ([pGlu]HWSYGWLPG-NH2): the pEC50 at cGnRH-R-I [1] is 7.99; at cGnRH-R-III [2], 7.68.
Consider “GnRH-II ([pGlu]HWSHGWYPG-NH2; ends and bridges not checked; UniProt O43555 24-33, looked up)”, for which, in the test with cGnRH-R-I [3], the “fold higher affinity for GnRH-II than for cGnRH-I” value came out at 21 fold and the “fold higher affinity for GnRH-II than for sGnRH-III” value is listed as 16 fold. For the same compound, in the test with cGnRH-R-III [4], the “fold higher affinity for GnRH-II than for cGnRH-I” value is 35 fold and the “fold higher affinity for GnRH-II than for sGnRH-III” value is 16 fold. Further, the “inositol phosphate production potency, GnRH-II relative to cGnRH-I” value with cGnRH-R-I [1] (cGnRH-R-I) is “four times more potent; also recorded: four times more potently”. Moreover, the “inositol phosphate accumulation, GnRH-II relative to cGnRH-I” value in the test with cGnRH-R-III [2] (cGnRH-R-III transfected cells) is “six times more effective”.

These data come from publication PMC2695661 (The Journal of Endocrinology, 2009).
